Source: publication PMC10972827 (Food Chemistry: X, 2024)
In brackets after ≈: the same amount, converted by molar mass.

Assays:
[1] = test system: α-amylase; test: Inhibitory kinetic assay; type: biochemical; conditions: Lineweaver-Burk double reciprocal plots, 0.5-2.0% starch
Method in brief: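 Commercial α-amylase (0.35 mL, 10 U/mL) preincubated alone or with theaflavin monomer for 5 min at 37 °C. Soluble starch (0.5, 1.0, 1.5, 2.0%) added and incubated 15 min at 37 °C. Reducing sugar measured with DNS reagent (100 °C, 5 min), A540. Initial velocities fitted to Michaelis–Menten for Km and Vmax. Inhibition type assigned from Lineweaver–Burk double-reciprocal plots. Results given as mean ± SD.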

[2] = biological target: α-amylase; test: α-amylase activity test; type: biochemical; conditions: α-amylase 10 U/mL, 1% soluble starch, 37 °C
[3] = test system: α-amylase; test: Fluorescence spectroscopy; type: binding
Method in brief: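 Commercial α-amylase (10 U/mL) mixed with each theaflavin monomer (10–200 μg/mL) at each temperature. Fluorescence spectra recorded at 278 nm over a 290–450 nm scan. Ksv derived from the Stern–Volmer relation (τ0 10−8 s). Ka and n derived from a log((F0−F)/F) vs log[Q] plot. ΔH and ΔS derived from a van't Hoff fit. Results given as mean ± SD.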

inhibition type against α-amylase [1]: mixed
IC50, inhibitory activity on α-amylase [2]: 71.43 µg/mL (≈ 127 µM)
Ka (binding constant) ([3]; 298 K): 4.4955 L/g
Ksv (quenching constant) ([3]; 298 K): 4.7890 L/g
Ka (binding constant) ([3]; 303 K): 5.1038 L/g
Ksv (quenching constant) ([3]; 303 K): 4.6468 L/g
Ka (binding constant) ([3]; 310 K): 5.6151 L/g
Ksv (quenching constant) ([3]; 310 K): 4.2950 L/g
Compound: O=c1c(O)cc([C@H]2Oc3cc(O)cc(O)c3C[C@H]2O)cc2c([C@H]3Oc4cc(O)cc(O)c4C[C@H]3O)cc(O)c(O)c12 [TF1, theaflavin]
